Rows were chosen to be rich in hits. Some 1.6% of all compounds tested hit in one or more screens of this group.
VIM-2 inhibitor = inhibitors of Pseudomonas aeruginosa VIM-2 metallo-beta-lactamase. purified VIM-2, nitrocefin hydrolysis, epi-absorbance fluorescence. inhibition, % at 5.6 µM. actives 0.89% (n = 290,000);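 active = inhibition above the mean of all tested compounds plus 3 SD, cutoff set per screening run, cut at about 7.5% in these data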;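 also: red hydrolysis product quenches plate fluorescence so inhibitors raise well fluorescence; 0% = enzyme with DMSO and 100% = DMSO without enzyme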
IMP-1 inh = inhibitors of Pseudomonas aeruginosa IMP-1 metallo-beta-lactamase | purified IMP-1, nitrocefin hydrolysis, epi-absorbance fluorescence | inhibition, % at 5.6 µM | actives 0.45% (n = 290,000);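 active = inhibition above the mean plus 3 SD of all compounds in the same screening run, cut at about 4.5% in these data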;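 also: 0% = IMP-1 with DMSO and 100% = DMSO wells lacking enzyme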
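System: purified IMP-1 / Input: IMP-1 dispensed at 0.2 nM / Medium: 50 mM HEPES pH 7.1, 50 µM ZnSO4, 0.05% Brij 35 / Timing: 15 min enzyme–compound preincubation, then 25 min nitrocefin reaction, 25 °C / Technique: plate fluorescence quenching by hydrolysis product, ex 480/em 530 nm / Repeats: singlicate testing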
FID counter = fluorescent intercalator displacement, NS3 helicase counter-screen; DNA fluorescent intercalator displacement, fluorescence; inhibition, % at 7.9 µM; actives 0.17% (n = 290,000); AID 1845; in the data active = inhibition above about 37%;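 also: 0% = vehicle and 100% = reference compound; higher means more ethidium bromide displaced from hairpin DNA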
HCV core dimer = HCV core protein dimerization inhibition | TR-FRET GST/Flag-core106 dimerization, 1536-well | inhibition, % at 5 µM | actives 0.33% (n = 300,000) | AID 1899;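 active = inhibition above the mean of all tested compounds plus 3 SD, set per screening campaign, cut at about 45% in these data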
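test system = GST/Flag-tagged HCV core106 proteins | probe or stimulus = Eu donor and XL665 acceptor anti-tag antibodies | times = compound-protein-antibody incubation 4 h at 22.5 °C | signal = TR-FRET, excitation 340 nm, emission 617 and 671 nm | measure = percent inhibition of core106 dimerization signal | controls = wells lacking GST-core106 and wells with excess unlabelled core106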
* = called active by the depositor; / = no result given.

SMILES	VIM-2 inhibitor	IMP-1 inh	FID counter	HCV core dimer
CCCCn1c2c(c(=N)c3c1CCC3)CCC2	-8	4.8*	4	1
CCCC1Nc2ccc(C(=O)O)cc2C2C=CCC12 (configuration not stated)	2	3	-6	-9
COc1ccccc1/C=c1\sc2nc(-c3ccccc3OC)nn2c1=O	-3	-3	-38	4
COc1cc2c(cc1OC)C(c1ccc(-c3ccc(Cl)cc3Cl)o1)=NCC2	3	0	9	-11
Cc1cc(=O)oc2cc(OCC(=O)NCc3ccco3)ccc12	-1	-6	94*	-4
COC(=O)c1ccc(Oc2coc3cc(OCc4ccc([N+](=O)[O-])cc4)ccc3c2=O)cc1	-2	-3	-4	68*
FC(F)(F)c1ccccc1-n1c(-c2ccco2)n[nH]c1=S	9.9*	-1	-16	-16
O=C(Nc1ccccc1)c1ccc(-c2ccc([N+](=O)[O-])cc2)o1	2	5.0*	-1	9
N=c1c(C(=O)NCC2CCCO2)cc2c(=O)n3ccccc3nc2n1Cc1ccc(F)cc1 (configuration not stated)	9.7*	0	6	8
CSc1nc(NCc2ccco2)c2sc3nc(C(C)C)c4c(c3c2n1)CC(C)(C)OC4	-1	-4	-2	2
O=C(CCCc1nc(-c2ccccc2Cl)no1)NCc1cccnc1	-3	5.7*	-4	3
Cc1oc(C)c2c(=O)ccc3c(c12)OC(N)=C(C#N)C3c1ccc(F)cc1 (configuration not stated)	0	0	-14	46*
O=C(O)C1CCN(C(=O)COc2ccc3c4c(c(=O)oc3c2)CCCC4)CC1	0	0	-28	7
CCn1c(SCC(=O)Nc2ccc3c(c2)OCO3)nc2c(c1=O)SC(C)C2 (configuration not stated)	-4	-1	-10	5
Cc1ccc(N/C(CSC(N)=O)=N/S(=O)(=O)c2ccccc2)cc1	-1	4.8*	3	-5
O=C1CN2Cc3c(ccc(Cl)c3Cl)N=C2N1	/	/	/	3
N=c1c(C(=O)NCC2CCCO2)cc2c(=O)n3ccccc3nc2n1Cc1cccnc1 (configuration not stated)	8.0*	-1	2	8
Oc1c(/C=C/C=C/C=Nc2ccccc2)sc(=S)n1Cc1ccccc1	-1	4	-11	50*
CN(CC1CCCO1)S(=O)(=O)c1ccc(C(=O)Nc2ccccc2F)cc1 (configuration not stated)	-2	-2	-17	10
CC(C)Cn1cc(C(=O)NCCCN2CCC(C)CC2)c2c3ccccc3n(C)c2c1=O	/	/	/	5
O=C(O)CCCN1C(=O)/C(=C\c2ccco2)SC1=S	-3	-1	-10	/
Cc1ccc(S(=O)(=O)c2cc3c(=O)n4ccccc4nc3n(Cc3ccco3)c2=N)cc1C	-1	-2	0	70*
COc1ccc(/C=C/c2nc(S(=O)(=O)c3ccccc3)c(NCCCN(C)C)o2)cc1OC	8.8*	-4	25	-9
Cc1nc(N2CCN(Cc3nc4ccccc4[nH]3)CC2)c2oc3ccccc3c2n1	12*	-6	-17	2
CCN(CC)CCn1c2ccccc2c2nc3ccc([N+](=O)[O-])cc3cc21	0	0	44*	-3
SMILES	VIM-2 inhibitor	IMP-1 inh	FID counter	HCV core dimer
COc1ccc(-c2cc3c(=O)n(CC(=O)NC4CCN(Cc5ccccc5)CC4)ncn3n2)cc1	-3	0	2	-2
C=C(C)CN(CC)c1nc(N)c2c(N)nc3c(c2c1C#N)CC(=O)N3C12CC3CC(CC(C3)C1)C2	-4	-6	-4	42
COc1ccc(-c2nn3c(-c4ccncc4)nnc3s2)cc1OC	10*	-3	-3	/
O=C(Nc1ccccc1)[C@@H]1CC=C[C@@H]2CCN(Cc3ccccc3)C(=O)[C@@H]21	/	/	/	-4
CC(NC(=O)c1ccccc1NC(=O)c1ccco1)c1ccccc1 (configuration not stated)	-6	-3	-6	-1
CC1CC(C)CN(CC(=O)NC(c2ccccc2)c2ccccc2)C1 (configuration not stated)	-1	-3	37*	2
Cc1ccc2c(c1)c(N=Nc1cccc(C(=O)O)c1)c(O)n2C	-1	0	-25	-21
CCOC(=O)c1c(C)n(C)c2ccc(OCC(O)CNCCc3ccccc3)cc12 (configuration not stated)	9.7*	2	28	-5
COc1ccc(C2NC(=S)NC3=C2CCCC3=C2SCCS2)cc1 (configuration not stated)	-2	-2	-23	48*
O=C(CSc1ccsc1[N+](=O)[O-])N1CCN(c2ccc(Cl)cc2)CC1	-3	-2	9	67*
COc1ccc(NC(=O)CN(C)C(=O)Cc2ccsc2)cc1	1	5.0*	-8	1
O=C(Nc1ccc(Nc2ccncc2)cc1)c1ccc(Nc2ccnc3ccc([N+](=O)[O-])cc23)cc1	36*	21*	39*	/
Cc1ccc(OCCn2cc(C#N)c3ccccc32)cc1	-5	-4	0	2
COCCOC(=O)c1c(C)oc2ccc(OCc3cc(C(=O)OC)oc3C)cc12	-2	-2	-20	7
CC1CCC(C(C)C)C(OC(=O)Cn2c(-c3ccc(Br)cc3)[n+](C)c3ccccc32)C1 (configuration not stated)	-1	-3	26	-3
O=C(O)CSCC(=O)N1CCc2c([nH]c3ccccc23)C1C(F)(F)F (configuration not stated)	-1	0	-15	2
Cc1ccc(-c2cc(C(=O)NCCN3CCOCC3)no2)cc1	-1	10*	-1	0
CCN(C(=O)c1cc2c(s1)-c1ccccc1OC2)c1cc(OC)ccc1OC	0	-2	-34	2
CCOC(=O)C1=C(C)Nc2sc(C(=O)c3ccc(C)cc3)c(N)c2C1c1ccc(C(=O)OC)cc1 (configuration not stated)	7.8*	-3	-11	5
COc1ccccc1C(=O)Nc1ccc(S(=O)(=O)N2CCN(C)CC2)cc1	/	/	/	2
Cc1cccc(-n2c(-c3ccco3)n[nH]c2=S)c1	19*	-1	-9	-8
NC(N)=NCCC[C@H](NC(=O)OCc1ccccc1)C(=O)O	-3	-4	-5	-7
CN(/N=C/c1cc(Br)cc(Br)c1O)c1ccccc1	1	8.3*	2	-3
Nc1nc(-c2ccc3c(c2)CCCC3)c(CC(=O)O)s1	3	1	-15	/
CCOC(=O)C1CCN(C(=O)Nc2ccc3c(c2)nc(C)n3C)CC1	-3	-7	0	6
SMILES	VIM-2 inhibitor	IMP-1 inh	FID counter	HCV core dimer
COc1ccc(C2=CC3=CC(=O)C(C)(O)C(=O)C3=CO2)cc1 (configuration not stated)	/	/	/	19
Cc1cccn2c(=O)c3cc(C(=O)NCc4ccco4)c(=N)n(C4CCCC4)c3nc12	8.2*	-4	-11	19
Cc1ccc(-c2nn(C)c(=O)c3ccccc23)cc1CN1CCCCC1	9.2*	-4	0	0
COc1ccc(OC)c(NC(=O)COC(=O)c2cc3c(s2)CCC3)c1	-1	-2	-12	77*
O=C(OCn1nnc2ccccc2c1=O)c1ccc(N2CCOCC2)c([N+](=O)[O-])c1	-3	-2	-12	-6
Cn1c(SCC(=O)NC(=O)NCc2ccco2)nnc1-c1ccccc1	1	0	-10	57*
